Reference: ChEMBL document CHEMBL5724801, “EUbOPEN Chemogenomics Library - Multiplex” (2024)
Where “and” joins values, the source holds several entries; their conditions need not be identical. Equal values may be shown once.

The molecules below were run on HEK-293T (assay: Multiplex assay against HEK293T). Details: human, 12 h, 1 µM, compound concentration 1 uM.
Type: toxicity, cell-based
Summary of the method: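 Per cents of healthy-nucleus cells form the tubulin, mitochondrial-mass and membrane-permeability phenotype values. Live cells were stained at seeding with Hoechst33342, BioTracker Green Microtubule Cytoskeleton Dye, MitoTracker Red and Annexin V Alexa Fluor 680. After compound addition they were imaged on a CQ1 microscope at 37°C and 5% CO2, and CellPathfinder machine-learning gating split them into Hoechst high-intensity objects or normal cells, normal cells into healthy, pyknosed or fragmented nuclei, and pyknosed cells into mitotic or apoptotic.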

Row | Compound | Population Apoptotic (%) | Population Fragmented Nuclei (%) | Population Healthy Nuclei (%) | Population Hoechst High Intensity Objects (%) | Population Membrane Permeable-Phenotype (%) | Population Mitochondria Different-Phenotype (%) | Population Mitotic Cells (%) | Population Normal (%) | Population Pyknosed Nuclei (%) | Population Tubulin-Different-Phenotype (%)
1 | COc1ccc2[nH]c(I)c(CCNC(C)=O)c2c1 [IODOMELATONIN] | 42% and 59% | 4% and 5% | 80% and 84% | 5% and 7% | 1% and 0% | 43% and 64% | 57% and 40% | 94% and 92% | 14% and 10% | 35% and 32%
2 | COCCNc1cc(NC(=O)N2CCCc3cc(CN4CCN(C)CC4=O)c(C=O)nc32)ncc1C#N [FGF401] | 5.7% and 11.57% | 1.49% and 2.8% | – | 0% | 1.74% and 5.56% | – | 94.3% and 88.43% | 100% | 47.16% and 84.62% | 6.4% and 11.11%

Same assay, conditions: human, 12 h, 1 µM, compound concentration 1 uM

Row | Compound | Total Cell Count
3 | COc1ccc2[nH]c(I)c(CCNC(C)=O)c2c1 [IODOMELATONIN] | 388 and 400
4 | COCCNc1cc(NC(=O)N2CCCc3cc(CN4CCN(C)CC4=O)c(C=O)nc32)ncc1C#N [FGF401] | 335 and 143

Same assay, conditions: human, 12 h, 10 µM, compound concentration 10 uM

Row | Compound | Population Apoptotic (%) | Population Fragmented Nuclei (%) | Population Healthy Nuclei (%) | Population Hoechst High Intensity Objects (%) | Population Membrane Permeable-Phenotype (%) | Population Mitochondria Different-Phenotype (%) | Population Mitotic Cells (%) | Population Normal (%) | Population Pyknosed Nuclei (%) | Population Tubulin-Different-Phenotype (%)
5 | COc1ccc2[nH]c(I)c(CCNC(C)=O)c2c1 [IODOMELATONIN] | 38% and 46% | 11% and 8% | 77% | 8% and 12% | 0% | 52% and 62% | 61% and 53% | 91% and 87% | 10% and 14% | 29% and 25%
6 | COCCNc1cc(NC(=O)N2CCCc3cc(CN4CCN(C)CC4=O)c(C=O)nc32)ncc1C#N [FGF401] | – | 2.52% and 7.02% | – | 0% | 0.56% and 0% | 28.09% and 26.67% | 94.7% and 80.22% | 100% | 41.51% and 79.82% | –

Same assay, conditions: human, 12 h, 10 µM, compound concentration 10 uM

Row | Compound | Total Cell Count
7 | COc1ccc2[nH]c(I)c(CCNC(C)=O)c2c1 [IODOMELATONIN] | 445 and 316
8 | COCCNc1cc(NC(=O)N2CCCc3cc(CN4CCN(C)CC4=O)c(C=O)nc32)ncc1C#N [FGF401] | 318 and 114

Same assay, conditions: human, 24 h, 1 µM, compound concentration 1 uM

Row | Compound | Population Apoptotic (%) | Population Fragmented Nuclei (%) | Population Healthy Nuclei (%) | Population Hoechst High Intensity Objects (%) | Population Membrane Permeable-Phenotype (%) | Population Mitochondria Different-Phenotype (%) | Population Mitotic Cells (%) | Population Normal (%) | Population Pyknosed Nuclei (%) | Population Tubulin-Different-Phenotype (%)
9 | COc1ccc2[nH]c(I)c(CCNC(C)=O)c2c1 [IODOMELATONIN] | 38% and 44% | 8% and 9% | 80% and 78% | 3% and 8% | 1% and 0% | 24% and 37% | 61% and 55% | 96% and 91% | 11% | 23% and 14%
10 | COCCNc1cc(NC(=O)N2CCCc3cc(CN4CCN(C)CC4=O)c(C=O)nc32)ncc1C#N [FGF401] | 13.08% and 17.17% | 0.93% and 3.47% | 74.95% and 27.78% | 0% | 1.49% and 2.5% | 17.33% and 12.5% | 86.92% and 82.83% | 100% | 24.12% and 68.75% | 19.8% and 10%

Same assay, conditions: human, 24 h, 1 µM, compound concentration 1 uM

Row | Compound | Total Cell Count
11 | COc1ccc2[nH]c(I)c(CCNC(C)=O)c2c1 [IODOMELATONIN] | 511 and 497

Same assay, conditions: human, 24 h, 10 µM, compound concentration 10 uM

Row | Compound | Population Apoptotic (%) | Population Fragmented Nuclei (%) | Population Healthy Nuclei (%) | Population Hoechst High Intensity Objects (%) | Population Membrane Permeable-Phenotype (%) | Population Mitochondria Different-Phenotype (%) | Population Mitotic Cells (%) | Population Normal (%) | Population Pyknosed Nuclei (%) | Population Tubulin-Different-Phenotype (%)
12 | COc1ccc2[nH]c(I)c(CCNC(C)=O)c2c1 [IODOMELATONIN] | 32% and 40% | 11% and 5% | 77% and 81% | 5% and 9% | 1% and 0% | 31% and 48% | 67% and 59% | 94% and 90% | 10% and 12% | 25% and 21%
13 | COCCNc1cc(NC(=O)N2CCCc3cc(CN4CCN(C)CC4=O)c(C=O)nc32)ncc1C#N [FGF401] | 12.61% and 19.59% | 1.6% and 5.3% | – | 0% | 1.05% and 3.57% | 16.84% and 25% | 87.39% and 80.41% | 100% | – | 19.21% and 17.86%

Same assay, conditions: human, 24 h, 10 µM, compound concentration 10 uM

Row | Compound | Total Cell Count
14 | COc1ccc2[nH]c(I)c(CCNC(C)=O)c2c1 [IODOMELATONIN] | 568 and 360

Same assay, conditions: human, 48 h, 1 µM, compound concentration 1 uM

Row | Compound | Population Apoptotic (%) | Population Fragmented Nuclei (%) | Population Healthy Nuclei (%) | Population Hoechst High Intensity Objects (%) | Population Membrane Permeable-Phenotype (%) | Population Mitochondria Different-Phenotype (%) | Population Mitotic Cells (%) | Population Normal (%) | Population Pyknosed Nuclei (%) | Population Tubulin-Different-Phenotype (%)
15 | COc1ccc2[nH]c(I)c(CCNC(C)=O)c2c1 [IODOMELATONIN] | 26% and 31% | 12% | 79% | 4% and 5% | 1% | 19% and 22% | 73% and 68% | 95% and 94% | 7% and 8% | 16% and 14%
16 | COCCNc1cc(NC(=O)N2CCCc3cc(CN4CCN(C)CC4=O)c(C=O)nc32)ncc1C#N [FGF401] | 7.89% and 20.99% | 2.1% and 1.11% | 85.6% and 53.89% | 0% | 6.24% and 0% | 18.81% and 29.9% | 92.11% and 79.01% | 100% | – | –

Same assay, conditions: human, 48 h, 1 µM, compound concentration 1 uM

Row | Compound | Total Cell Count
17 | COc1ccc2[nH]c(I)c(CCNC(C)=O)c2c1 [IODOMELATONIN] | 770 and 622

Same assay, conditions: human, 48 h, 10 µM, compound concentration 10 uM

Row | Compound | Population Apoptotic (%) | Population Fragmented Nuclei (%) | Population Healthy Nuclei (%) | Population Hoechst High Intensity Objects (%) | Population Membrane Permeable-Phenotype (%) | Population Mitochondria Different-Phenotype (%) | Population Mitotic Cells (%) | Population Normal (%) | Population Pyknosed Nuclei (%) | Population Tubulin-Different-Phenotype (%)
18 | COc1ccc2[nH]c(I)c(CCNC(C)=O)c2c1 [IODOMELATONIN] | 23% and 25% | 16% and 15% | 77% and 75% | 1% and 2% | 1% and 0% | 16% and 24% | 76% and 74% | 98% and 97% | 5% and 9% | 11% and 16%
19 | COCCNc1cc(NC(=O)N2CCCc3cc(CN4CCN(C)CC4=O)c(C=O)nc32)ncc1C#N [FGF401] | – | 3.22% and 0% | 84.41% and 59.29% | 0% and 0.71% | 4.23% and 1.2% | 18.89% and 40.96% | 94.37% and 80.7% | 100% and 99.29% | – | –

Same assay, conditions: human, 48 h, 10 µM, compound concentration 10 uM

Row | Compound | Total Cell Count
20 | COc1ccc2[nH]c(I)c(CCNC(C)=O)c2c1 [IODOMELATONIN] | 860 and 613
